Activity calls are given as the source filed them. The calls are words filed in the database; no cut-off is given here.

Series [1] can be described thus: Volume of distribution in pigeon at 30 mg/kg, iv by naive pooling approach. The series is classed as ADME, organism-based. More on the design: dose 30 mg/kg, route intravenous. The conditions noted are these: columba livia, in vivo. The method, boiled down:
(§1)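 Crossover design, one week apart, 24 homing pigeons. […] Blood taken at 0.25–8 h, six samples per time point; plasma assayed by HPLC-UV (linear 0.05–20 μg/ml). Data fitted by naive pooling, iv biexponential and oral triexponential two-compartment models, plus nonlinear mixed-effects modelling; F derived from mean AUC0–∞.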

Series [2] in a line: Oral bioavailability in pigeon at 30 mg/kg, po by naive pooling approach. The series is classed as ADME, organism-based. As to conditions: columba livia, in vivo. The method, boiled down: as §1
Series [3] in a line: in vivo. As to conditions: columba livia, plasma, po, 30 mg/kg.
In series [4] the test system is Salmonella typhimurium. The experiment in a line: Antimicrobial activity against Salmonella enterica subsp. enterica serovar Typhimurium PT99/DAB69 in pigeon kidney assessed as decrease in bacterial count relative to untreated control. The series is classed as functional, organism-based. The method, boiled down: (§2)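 Homing pigeons, 10 per group, housed individually. Crop inoculation with 10^8 CFU in 1 ml PBS. […] Tissue CFU per gram counted by plating tenfold dilutions on brilliant green agar, with enrichment in buffered peptone water and tetrathionate broth if direct plating was negative.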

Series [5] is described as follows: Cmax in pigeon at 30 mg/kg, po by naive pooling approach. It is filed as ADME, organism-based. Set-up: dose 30 mg/kg, route oral. The conditions noted are these: columba livia, in vivo. The method, boiled down:
as §1

The nature of series [6]: Tmax in pigeon at 30 mg/kg, po by naive pooling approach. The conditions noted are these: columba livia, in vivo. Set-up: dose 30 mg/kg, route oral. It is filed as ADME, organism-based. In a few lines:
as §1

Series [7] is described as follows: Volume of distribution in central compartment in pigeon at 30 mg/kg, iv. The series is classed as ADME, organism-based. More on the design: dose 30 mg/kg, route intravenous. The conditions noted are these: columba livia, in vivo. The method, boiled down:
as §1

A short description of series [8]: Plasma protein binding in pigeon at 10 ug/ml. It is filed as ADME, cell-free. The conditions noted are these: columba livia, read-out: PPB (converted). The method, boiled down: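 Ultrafiltration through a 30K membrane, free drug in the ultrafiltrate measured by HPLC. Bound drug taken as total minus free.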
Series [9] is described as follows: Half life at beta phase in pigeon at 30 mg/kg, iv by naive pooling approach. It is filed as ADME, organism-based. Set-up: dose 30 mg/kg, route intravenous. The conditions noted are these: columba livia, in vivo. In a few lines:
as §1

A short description of series [10]: Oral bioavailability in pigeon at 30 mg/kg, po. It is filed as ADME, organism-based. As to conditions: columba livia, in vivo. The method, boiled down: as §1
Series [11] concerns Salmonella typhimurium. The experiment in a line: Antimicrobial activity against Salmonella enterica subsp. enterica serovar Typhimurium PT99/DAB69 at 2 ug/ml after 16 hrs. The series is classed as functional. The method, boiled down: (§3)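 Killing curve in Mueller-Hinton broth inoculated with 5 × 10^5 CFU of the strain (grown in LB, 37°C, 16 h, static). […] Tenfold dilutions plated onto Mueller-Hinton agar at several time points after inoculation; the decrease in log10 CFU is read at 16 h.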

Series [12] in a line: in vivo. The conditions noted are these: columba livia, plasma, iv, 30 mg/kg.
Series [13] is described as follows: Half life at beta phase in pigeon at 30 mg/kg, po by naive pooling approach. It is filed as ADME, organism-based. Set-up: dose 30 mg/kg, route oral. The conditions noted are these: columba livia, in vivo. In a few lines:
as §1

A further series relates to Columba livia. The experiment in a line: Drug uptake in Salmonella enterica subsp. enterica serovar Typhimurium PT99/DAB69 infected pigeon at 26 to 45 mg/kg. The series is classed as ADME, organism-based. More on the design: dose 26-45 mg/kg. As to conditions: in vivo.
Series [14] can be described thus: Mean residence time in pigeon at 30 mg/kg, iv by naive pooling approach. It is filed as ADME, organism-based. Set-up: dose 30 mg/kg, route intravenous. The conditions noted are these: columba livia, in vivo, read-out: Time. In a few lines: as §1
In series [15] the test system is Salmonella typhimurium. The experiment in a line: Antimicrobial activity against Salmonella enterica subsp. enterica serovar Typhimurium PT99/DAB69 in pigeon spleen assessed as decrease in bacterial count relative to untreated control. The series is classed as functional, organism-based. The method, boiled down: as §2
Series [16] is described as follows: in vivo. As to conditions: columba livia, plasma, po, 30 mg/kg. This is another data set of the same source.
Series [17] has as its system Salmonella typhimurium. The experiment in a line: Antimicrobial activity against Salmonella enterica subsp. enterica serovar Typhimurium PT99/DAB69 at 4 ug/ml after 16 hrs. The series is classed as functional. In a few lines: as §3
Series [18] in a line: in vivo. The conditions noted are these: columba livia, plasma, iv, 30 mg/kg. The source holds these as a separate data set.

In general, Vd refers to the apparent volume that relates the amount in the body to the concentration in plasma or blood. High values mean wide distribution into tissue, low ones little distribution into tissue. As usually defined, the bioavailability is the share of a dose that reaches the circulation, judged against a reference dose that is usually intravenous. Read a low bioavailability as little systemic uptake. Usually AUC(0-inf) stands for the area under the concentration-time curve extrapolated to infinity. A high value points to more exposure. Usually Cmax stands for the highest concentration seen after dosing. The Tmax is the time at which the peak concentration occurs. A word on the half-life: it is the time in which the quantity being followed falls by half. A lower half-life goes with rapid decline. With `CS(=O)(=O)c1ccc([C@@H](O)[C@@H](CF)NC(=O)C(Cl)Cl)cc1` [FLORFENICOL], the Vd came to 2.02 L/kg in series [1] and 0.88 L/kg in series [7]. Moreover, the bioavailability came out at 58.5% in [2] and 60% in [10]. The AUC(0-inf) was 13100 ng·h/mL in “in vivo [3]”, 21300 ng·h/mL in “in vivo [12]”, 12500 ng·h/mL in “in vivo [16]” and 22700 ng·h/mL in “in vivo [18]”. Moreover, the outcome with Salmonella typhimurium [4] and with Salmonella typhimurium [15] was inactive. This compound returned a Cmax in series [5] of 5100 ng/mL. Moreover, the Tmax in series [6] was found to be 0.69 h. In addition, in series [8], the fraction unbound at 10 ug/ml is 0.288. Further, the half-life in series [9] was 1.73 h; in series [13] it was 2.69 h. Moreover, the log10cfu with Salmonella typhimurium [11] was 1; with Salmonella typhimurium [17], 2. The compound also had a Drug uptake with Columba livia of 35 mg/kg. Further, the MRT in series [14] came out at 1.43 h.

The record behind these values is ChEMBL document CHEMBL1255269 (Antimicrob Agents Chemother, 2008).
